Legend:
[1] = tested on: Mus musculus; experiment: Contractile activity in skeletal muscles, after 1 hour of peroral administration in mouse at dose 30 mg/kg; type: functional; conditions: Muscle tissue, route oral
In short: (§1)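 Male mice were placed for 1 h on a 60° inclined wire screen just after dosing and 4 h later. In a second test, trained mice hung by the forepaws from a horizontal 1.8 mm wire 15 cm up; normal mice touch it with a hind paw within 2 s and stay ≥1 min. ED50 is the dose making 50% fall. Dosing was oral in gum arabic suspension at 10 mL/kg after an overnight fast.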

[2] = tested on: dog (Canis familiaris); experiment: Antagonistic activity against apomorphine-induced emesis, after 5 hour of peroral administration in dogs; conditions: Canis lupus familiaris, po
[3] = tested on: Mus musculus; experiment: Inhibitory activity against tremorine-induced tremors, after 5 hour of peroral administration in mouse; type: functional; conditions: po
[4] = tested on: Mus musculus; experiment: Anticonvulsant activity against tryptamine-induced convulsions, after 5 hour of peroral administration in mouse at dose of 40 mg/kg; type: functional; conditions: route oral
In short: (§2)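 Compounds were dosed as bases suspended in arabic gum at 10 mL/kg orally, after an overnight fast, with vehicle controls. Protection meant no bilateral forepaw clonic seizures or head twitches (tryptamine), or no tonic hind-limb extension (the other two). ED50 is the dose protecting 50%, by probit analysis.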

[5] = tested on: Mus musculus; experiment: Inhibitory activity against tremorine-induced tremors, after 5 hour of peroral administration in mouse at dose of 60 mg/kg; type: functional; conditions: route oral
In short: (§3)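 Male mice fasted overnight, dosed orally with arabic gum suspension (10 mL/kg) 1 or 5 h before test, vehicle controls included. Tremorine 20 mg/kg ip given 1 h after compounds; central (tremor) and peripheral (salivation) parasympathetic signs recorded. ED50 = dose protecting 50% of animals, by probit analysis.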

[6] = tested on: Mus musculus; experiment: Anticonvulsant activity against electroshock-induced convulsions, after 5 hour of peroral administration in mouse at dose of 100 mg/kg; type: functional; conditions: route oral; in short: as §2
[7] = tested on: Mus musculus; experiment: Inhibitory activity against tremorine-induced salivation, after 1 hour of peroral administration in mouse at dose of 60 mg/kg; type: functional; conditions: route oral; in short: as §3
[8] = tested on: Mus musculus; experiment: Effect on skeletal muscle tone, after 1 hour of peroral administration in mouse at dose of 200 mg/kg; type: functional; conditions: Muscle tissue, route oral; in short: as §1
[9] = tested on: Mus musculus; experiment: Inhibitory activity against tremorine-induced salivation, after 5 hour of peroral administration in mouse at dose of 60 mg/kg; type: functional; conditions: route oral; in short: as §3
[10] = tested on: Mus musculus; experiment: Inhibitory activity against tremorine-induced tremors, after 1 hour of peroral administration in mouse at dose of 60 mg/kg; type: functional; conditions: route oral; in short: as §3
[11] = tested on: dog (Canis familiaris); experiment: Antagonistic activity against apomorphine-induced emesis, after 5 hour of peroral administration in dogs; conditions: Canis lupus familiaris, po; remark: listed apart in the source
[12] = tested on: Mus musculus; experiment: Inhibitory activity against tremorine-induced tremors, after 1 hour of peroral administration in mouse at dose 7.5 mg/kg; type: functional; conditions: route oral; in short: as §3
[13] = tested on: Mus musculus; experiment: Anticonvulsant activity against pentylenetetrazole-induced convulsions, after 1 hour of peroral administration in mouse at a dose of 15 mg/kg; type: functional; conditions: route oral; in short: as §2
[14] = tested on: Mus musculus; experiment: Inhibition of spontaneous locomotor activity, after 1 hour of peroral administration in mouse; type: functional; conditions: po
In short: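 Mice in groups of five were dosed orally with gum arabic suspensions at 10 mL/kg after an overnight fast, with a vehicle control group. Locomotion was counted for 10 min in a photocell activity cage, in at least two groups per dose. ED50, by probit analysis, is the dose giving 50% inhibition against controls.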

[15] = tested on: Mus musculus; experiment: Inhibitory activity against tremorine-induced tremors, after 5 hour of peroral administration in mouse at dose 7.5 mg/kg; type: functional; conditions: route oral; in short: as §3
[16] = tested on: Mus musculus; experiment: Anticonvulsant activity against pentylenetetrazole-induced convulsions, after 5 hour of peroral administration in mouse at a dose of 100 mg/kg; type: functional; conditions: route oral; in short: as §2
[17] = tested on: Mus musculus; experiment: Activity of inclined screen in mouse, after 1 hour of peroral administration in mouse at a dose of 100 mg/kg; type: functional; conditions: route oral
In short: (§4)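 Male mice dosed orally (arabic gum suspension, 10 mL/kg, fasted overnight) 1 or 5 h before testing. Placed for 1 h on a wire screen bent at 60° to the horizontal. Ataxic or miorelaxed mice slide off. ED50 is the dose at which 50% of mice fall, by probit analysis. Ten animals per dose, with vehicle controls.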

[18] = tested on: Rattus norvegicus; experiment: Inhibition against conditioned avoidance response, after 1 hour of peroral administration in rats at a dose of 40 mg/kg; type: functional; conditions: route oral
In short: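 Male rats were trained in a shuttle box to avoid grid-floor shock by crossing compartments during a warning period. Dosing was oral as a gum arabic suspension at 10 mL/kg after an overnight fast. Percent inhibition was computed against a pretraining test. ED50 is the dose giving 50% inhibition.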

[19] = tested on: Mus musculus; experiment: Activity of inclined screen in mouse, after 5 hour of peroral administration in mouse at a dose of 100 mg/kg; type: functional; conditions: route oral; in short: as §4
[20] = tested on: Rattus norvegicus; experiment: Inhibitory activity against norepinephrine-induced lethality, after 1 hour of peroral administration in rat at a dose of 40 mg/kg; type: functional; conditions: route oral
In short: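 Rats (80–90 g) dosed orally (arabic gum, 10 mL/kg) 1 or 5 h before norepinephrine 0.5 mg/kg iv, which kills unprotected rats within 30 min. ED50 is the dose protecting 50% of rats from lethality, by probit analysis.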

[21] = tested on: Mus musculus; experiment: Anticonvulsant activity against tryptamine-induced convulsions, after 1 hour of peroral administration in mouse at a dose of 40 mg/kg; type: functional; conditions: route oral; in short: as §2
[22] = tested on: Mus musculus; experiment: Anticonvulsant activity against electroshock-induced convulsions, after 5 hour of peroral administration in mouse at a dose of 100 mg/kg; type: functional; conditions: route oral; in short: as §2
[23] = tested on: Rattus norvegicus; experiment: Antagonistic activity against apomorphine-induced stereotypy in rats, by administering perorally at a dose of 100 mg/kg; type: functional; conditions: route oral
In short: (§5)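 Male rats fasted overnight and given oral doses in arabic gum suspension (10 mL/kg) 1 h, or 1 and 5 h, before challenge. Apomorphine 3 mg/kg iv, with stereotypy observed 20 min later. ED50 is the dose inhibiting stereotypy in 50% of rats, per Janssen's method. Parenthetical entries give the maximal dose and percent activity.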

[24] = tested on: Rattus norvegicus; experiment: Activity to evoke catalepsy in rats, by administering perorally at a dose of 200 mg/kg; type: functional; conditions: route oral
In short: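 Rats fasted overnight and given oral doses in arabic gum suspension (10 mL/kg), 1 h before screening or 1 and 5 h before profile testing. Forelegs placed on a horizontal bar 7 cm high, three times at 5-min intervals. Immobility of at least 15 s counts as catalepsy. ED50 is the dose giving catalepsy in 50% of rats, by probit analysis. Parenthetical entries give the maximal dose and percent activity.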

[25] = tested on: Mus musculus; experiment: Anticonvulsant activity against pentylenetetrazole-induced convulsions, after 1 hour of peroral administration in mouse at a dose of 40 mg/kg; type: functional; conditions: route oral
In short: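 Male mice dosed orally (arabic gum, 10 mL/kg) 1 or 5 h before challenge with tryptamine 100 mg/kg iv, pentylenetetrazol 110 mg/kg ip, or maximal electroshock. Protection means no bilateral forepaw clonic seizures and head twitches (tryptamine) or no tonic hind-limb extension (others). ED50 protects 50% of mice.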

[26] = tested on: Mus musculus; experiment: Activity of inclined screen in mouse, after 5 hour of peroral administration in mouse at a dose of 60 mg/kg; type: functional; conditions: route oral; in short: as §4
[27] = tested on: Rattus norvegicus; experiment: Antagonistic activity against apomorphine-induced stereotypy, after 5 hour of peroral administration in rats at a dose of 100 mg/kg; type: functional; conditions: route oral; in short: as §5
[28] = tested on: Mus musculus; experiment: Effect on skeletal muscle tone, after 1 hour of peroral administration in mouse at a dose of 100 mg/kg; type: functional; conditions: Muscle tissue, route oral; in short: as §1

O=C(CCCN1CCC(O)(c2ccc(Cl)cc2)CC1)c1ccc(F)cc1 [HALOPERIDOL]
inhibition in vivo at 30 mg/kg [1]: 0%
ED50 [2]: 0.04 mg/kg
ED50 [3]: 20 mg/kg

COc1ccccc1N1CCN(CCc2oc(=O)[nH]c2-c2ccc(F)cc2)CC1 [ZOLOPERONE]
inhibition in vivo at 40 mg/kg [4]: 0%
inhibition in vivo at 60 mg/kg [5]: 0%
inhibition in vivo at 100 mg/kg [6]: 0%
inhibition in vivo at 60 mg/kg [7]: 0%
inhibition in vivo at 200 mg/kg [8]: 0%
inhibition in vivo at 60 mg/kg [9]: 0%
inhibition in vivo at 60 mg/kg [10]: 10%

CN(C)CCCN1c2ccccc2Sc2ccc(Cl)cc21 [CHLORPROMAZINE]
ED50 [11]: 7.5 mg/kg
inhibition in vivo at 7.5 mg/kg [12]: 0%
inhibition in vivo at 15 mg/kg [13]: 0%
ED50 [14]: 2.9 mg/kg
inhibition in vivo at 7.5 mg/kg [15]: 15%

O=c1[nH]c(-c2ccc(F)cc2)c(CCN2CCN(c3cc(Cl)cc(Cl)c3)CC2)o1 [LODIPERONE]
inhibition in vivo at 100 mg/kg [16]: 0%
inhibition in vivo at 100 mg/kg [17]: 0%
inhibition in vivo at 40 mg/kg [18]: 44%
inhibition in vivo at 100 mg/kg [19]: 0%
inhibition in vivo at 40 mg/kg [20]: 10%
inhibition in vivo at 40 mg/kg [21]: 0%
inhibition in vivo at 100 mg/kg [22]: 0%
inhibition in vivo at 100 mg/kg [23]: 0%
inhibition in vivo at 200 mg/kg [24]: 0%

COc1ccccc1N1CCN(CCCC(=O)c2ccc(F)cc2)CC1 [FLUANISONE]
inhibition in vivo at 40 mg/kg [25]: 0%
inhibition in vivo at 60 mg/kg [26]: 0%
inhibition in vivo at 100 mg/kg [27]: 0%
inhibition in vivo at 100 mg/kg [28]: 30%

Source: ChEMBL document CHEMBL1124344, “5-Piperazinylalkyl-2(3H)-oxazolones with neuroleptic activity” (J Med Chem, 1989)
